In ChEMBL document CHEMBL2086314, “Synthesis and anticonvulsant activity of new N-Mannich bases derived from 3-(2-fluorophenyl)- and 3-(2-bromophenyl)-pyrrolidine-2,5-diones. Part II” (Bioorg Med Chem, 2012):
Activity calls are given as the source filed them. The calls are words filed in the database; no cut-off is given here.

Tested on: Mus musculus
Test: Anticonvulsant activity in CF-1 albino mouse assessed as protection from maximal electric shock-induced seizures at 300 mg/kg, ip measured after 0.5 hrs
Type: functional, organism-based
Design: dose 300 mg/kg
Conditions: not given
In short: (§1)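 Male CF-1 mice dosed ip at 30, 100 or 300 mg/kg, suspension in 0.5% methylcellulose/water. MES: corneal electrodes primed with electrolyte containing anaesthetic, 50 mA, 60 Hz, 0.2 s. Examined 0.5 and 4 h after dosing. Value is the minimum dose protecting half or more of the animals.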

SMILES	Activity
O=C1CC(c2ccccc2Br)C(=O)N1CN1CCN(C2CCCCC2)CC1 (racemic)	inactive

Tested on: Mus musculus
Test: Anticonvulsant activity in ip dosed CF-1 albino mouse assessed as protection from maximal electric shock-induced seizures measured after 4 hrs
Type: functional
Conditions: read-out: MED
In short: as §1

SMILES	minimal effective dose [mg/kg]
Cl.Cl.O=C1CC(c2ccccc2F)C(=O)N1CN1CCN(CCO)CC1 (racemic)	100
O=C1CC(c2ccccc2Br)C(=O)N1CN1CCN(C2CCCCC2)CC1 (racemic)	100

Tested on: Mus musculus
Test: Neurotoxicity in CF-1 albino mouse assessed as motor impairment at 300 mg/kg, ip measured after 0.5 hrs by rotarod test
Type: toxicity, organism-based
Design: dose 300 mg/kg, route intraperitoneal
Conditions: in vivo
In short: (§2)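 Rotarod neurotoxicity in male CF-1 mice given ip doses of 30, 100 or 300 mg/kg (0.5% methylcellulose suspension), examined 0.5 and 4 h after dosing. Impairment means failing to hold balance on the rod for 1 min. Value is the minimum dose causing toxicity in half or more of the animals; response comments are recorded.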

SMILES	Activity
Cl.Cl.O=C1CC(c2ccccc2F)C(=O)N1CN1CCN(CCO)CC1 (racemic)	Non-toxic
O=C1CC(c2ccccc2Br)C(=O)N1CN1CCN(C2CCCCC2)CC1 (racemic)	Non-toxic

Tested on: Mus musculus
Test: Neurotoxicity in CF-1 albino mouse assessed as motor impairment at 300 mg/kg, ip measured after 4 hrs by rotarod test
Type: toxicity, organism-based
Design: dose 300 mg/kg, route intraperitoneal
Conditions: in vivo
In short: as §2

SMILES	Activity
Cl.Cl.O=C1CC(c2ccccc2F)C(=O)N1CN1CCN(CCO)CC1 (racemic)	Non-toxic
O=C1CC(c2ccccc2Br)C(=O)N1CN1CCN(C2CCCCC2)CC1 (racemic)	Non-toxic

Tested on: Mus musculus
Test: Anticonvulsant activity in ip dosed CF-1 albino mouse assessed as protection against subcutaneous pentylenetetrazol-induced seizures measured after 0.5 hrs
Type: functional
Conditions: read-out: MED
In short: (§3)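 scPTZ test in male CF-1 mice. Compound suspended in 0.5% methylcellulose/water, ip at 30, 100 or 300 mg/kg. Pentylenetetrazole 85 mg/kg (CD97, clonic seizures lasting at least 5 s) given subcutaneously at the test time, read at 0.5 and 4 h. Value is the minimum dose protecting half or more of the animals.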

SMILES	minimal effective dose [mg/kg]
Cl.Cl.O=C1CC(c2ccccc2F)C(=O)N1CN1CCN(CCO)CC1 (racemic)	300

Tested on: Mus musculus
Test: Anticonvulsant activity in CF-1 albino mouse assessed as protection against subcutaneous pentylenetetrazol-induced seizures at 300 mg/kg, ip measured after 0.5 hrs
Type: functional, organism-based
Design: dose 300 mg/kg
Conditions: not given
In short: as §3

SMILES	Activity
O=C1CC(c2ccccc2Br)C(=O)N1CN1CCN(C2CCCCC2)CC1 (racemic)	inactive

Tested on: Mus musculus
Test: Anticonvulsant activity in CF-1 albino mouse assessed as protection against subcutaneous pentylenetetrazol-induced seizures at 300 mg/kg, ip measured after 4 hrs
Type: functional, organism-based
Design: dose 300 mg/kg
Conditions: not given
In short: as §3

SMILES	Activity
Cl.Cl.O=C1CC(c2ccccc2F)C(=O)N1CN1CCN(CCO)CC1 (racemic)	inactive
O=C1CC(c2ccccc2Br)C(=O)N1CN1CCN(C2CCCCC2)CC1 (racemic)	inactive

Tested on: Mus musculus
Test: Neurotoxicity in CF-1 albino mouse assessed as myoclonic jerks at 300 mg/kg, ip measured after 0.5 hrs by rotarod test
Type: toxicity, organism-based
Design: dose 300 mg/kg, route intraperitoneal
Conditions: in vivo

SMILES	Activity
Cl.Cl.O=C1CC(c2ccccc2F)C(=O)N1CN1CCN(CCO)CC1 (racemic)	Toxic

Tested on: Rattus norvegicus
Test: Anticonvulsant activity in Sprague-Dawley rat assessed as protection from maximum electric shock-induced seizures at 30 mg/kg, po measured after 0.25 hrs
Type: functional
Conditions: not given
In short: (§4)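 Male Sprague–Dawley rats, four per group, given 30 mg/kg orally as a suspension in 0.5% methylcellulose/water. MES stimulus 150 mA, 60 Hz, 0.2 s via corneal electrodes. Tested at 0.25, 0.5, 1, 2 and 4 h; value is rats protected out of four.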

SMILES	Activity [%]
Cl.Cl.O=C1CC(c2ccccc2F)C(=O)N1CN1CCN(CCO)CC1 (racemic)	25
O=C1CC(c2ccccc2Br)C(=O)N1CN1CCN(C2CCCCC2)CC1 (racemic)	50

Tested on: Rattus norvegicus
Test: Anticonvulsant activity in Sprague-Dawley rat assessed as protection from maximum electric shock-induced seizures at 30 mg/kg, po measured after 0.5 hrs
Type: functional
Conditions: not given
In short: as §4

SMILES	Activity [%]
Cl.Cl.O=C1CC(c2ccccc2F)C(=O)N1CN1CCN(CCO)CC1 (racemic)	25
O=C1CC(c2ccccc2Br)C(=O)N1CN1CCN(C2CCCCC2)CC1 (racemic)	50

Tested on: Rattus norvegicus
Test: Anticonvulsant activity in Sprague-Dawley rat assessed as protection from maximum electric shock-induced seizures at 30 mg/kg, po measured after 1 hr
Type: functional
Conditions: not given
In short: as §4

SMILES	Activity [%]
Cl.Cl.O=C1CC(c2ccccc2F)C(=O)N1CN1CCN(CCO)CC1 (racemic)	50
O=C1CC(c2ccccc2Br)C(=O)N1CN1CCN(C2CCCCC2)CC1 (racemic)	100

Tested on: Rattus norvegicus
Test: Anticonvulsant activity in Sprague-Dawley rat assessed as protection from maximum electric shock-induced seizures at 30 mg/kg, po measured after 2 hrs
Type: functional
Conditions: not given
In short: as §4

SMILES	Activity [%]
Cl.Cl.O=C1CC(c2ccccc2F)C(=O)N1CN1CCN(CCO)CC1 (racemic)	25
O=C1CC(c2ccccc2Br)C(=O)N1CN1CCN(C2CCCCC2)CC1 (racemic)	25

Tested on: Rattus norvegicus
Test: Anticonvulsant activity in Sprague-Dawley rat assessed as protection from maximum electric shock-induced seizures at 30 mg/kg, po measured after 4 hrs
Type: functional
Conditions: not given
In short: as §4

SMILES	Activity [%]
Cl.Cl.O=C1CC(c2ccccc2F)C(=O)N1CN1CCN(CCO)CC1 (racemic)	25
O=C1CC(c2ccccc2Br)C(=O)N1CN1CCN(C2CCCCC2)CC1 (racemic)	25

Tested on: Rattus norvegicus
Test: Neurotoxicity in Sprague-Dawley rat assessed as motor impairment at 30 mg/kg, po by rotarod test
Type: toxicity, organism-based
Design: dose 30 mg/kg, route oral
Conditions: in vivo
In short: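 Male Sprague–Dawley rats, four animals, oral 30 mg/kg in 0.5% methylcellulose/water. Motor impairment on the rotarod (failure to keep balance for 1 min) assessed alongside MES at five times from 0.25 to 4 h.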

SMILES	Activity
Cl.Cl.O=C1CC(c2ccccc2F)C(=O)N1CN1CCN(CCO)CC1 (racemic)	Non-toxic
O=C1CC(c2ccccc2Br)C(=O)N1CN1CCN(C2CCCCC2)CC1 (racemic)	Non-toxic

Tested on: Rattus norvegicus
Test: Anticonvulsant activity in po dosed Sprague-Dawley rat assessed as protection from maximum electric shock-induced seizures
Type: functional
Conditions: not given
In short: (§5)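 Male Sprague–Dawley rats dosed orally (0.5% methylcellulose suspension). MES 150 mA, 60 Hz, 0.2 s; rotarod impairment is failure to keep balance for 1 min. Groups of eight, at the previously estimated time of peak effect, with doses varied until at least three points fell in the 10–90% range. ED50/TD50 with 95% confidence intervals from regression; PI = TD50/ED50.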

SMILES	ED50 [mg/kg]
Cl.Cl.O=C1CC(c2ccccc2F)C(=O)N1CN1CCN(CCO)CC1 (racemic)	> 500
O=C1CC(c2ccccc2Br)C(=O)N1CN1CCN(C2CCCCC2)CC1 (racemic)	< 240

Tested on: not listed separately
Test: Neurotoxicity in po dosed Sprague-Dawley rat assessed as motor impairment measured at time of peak effect by rotarod test
Type: toxicity, organism-based
Conditions: in vivo
In short: as §5

SMILES	TD50 [mg/kg]
Cl.Cl.O=C1CC(c2ccccc2F)C(=O)N1CN1CCN(CCO)CC1 (racemic)	> 500

Tested on: Rattus norvegicus
Test: Anticonvulsant activity in po dosed maximum electric shock-induced Sprague-Dawley rat assessed as time of peak effect
Type: functional
Conditions: not given
In short: as §5

SMILES	Time [h]
Cl.Cl.O=C1CC(c2ccccc2F)C(=O)N1CN1CCN(CCO)CC1 (racemic)	0.5
O=C1CC(c2ccccc2Br)C(=O)N1CN1CCN(C2CCCCC2)CC1 (racemic)	2

Tested on: not listed separately
Test: Neurotoxicity in ip dosed CF-1 albino mouse assessed as motor impairment by rotarod test
Type: toxicity, organism-based
Conditions: in vivo

SMILES	TD50 [mg/kg]
CC[C@@H](C(N)=O)N1CCCC1=O	> 500

Tested on: Mus musculus
Test: Anticonvulsant activity in CF-1 albino mouse assessed as protection against 6 Hz psychomotor seizure at 100 mg/kg, ip measured after 0.25 hrs
Type: functional
Conditions: route intraperitoneal
In short: (§6)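 6-Hz psychomotor seizure in male CF-1 mice, compound suspended in 0.5% methylcellulose/water, given ip (100 or 75 mg/kg). Corneal stimulation with 0.2 ms monopolar rectangular pulses at 6 Hz for 3 s, 32 mA, constant-current device. Protected if normal exploratory behaviour resumes within 10 s. Tested 0.25–4 h after dosing; value is mice protected out of four.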

SMILES	Activity [%]
Cl.Cl.O=C1CC(c2ccccc2F)C(=O)N1CN1CCN(CCO)CC1 (racemic)	50

Tested on: Mus musculus
Test: Anticonvulsant activity in CF-1 albino mouse assessed as protection against 6 Hz psychomotor seizure at 100 mg/kg, ip measured after 0.5 hrs
Type: functional
Conditions: route intraperitoneal
In short: as §6

SMILES	Activity [%]
Cl.Cl.O=C1CC(c2ccccc2F)C(=O)N1CN1CCN(CCO)CC1 (racemic)	25

Tested on: Mus musculus
Test: Anticonvulsant activity in CF-1 albino mouse assessed as protection against 6 Hz psychomotor seizure at 100 mg/kg, ip measured after 1 hr
Type: functional
Conditions: route intraperitoneal
In short: as §6

SMILES	Activity [%]
Cl.Cl.O=C1CC(c2ccccc2F)C(=O)N1CN1CCN(CCO)CC1 (racemic)	0

Tested on: Mus musculus
Test: Anticonvulsant activity in CF-1 albino mouse assessed as protection against 6 Hz psychomotor seizure at 100 mg/kg, ip measured after 2 hrs
Type: functional
Conditions: route intraperitoneal
In short: as §6

SMILES	Activity [%]
Cl.Cl.O=C1CC(c2ccccc2F)C(=O)N1CN1CCN(CCO)CC1 (racemic)	0

Tested on: Mus musculus
Test: Anticonvulsant activity in CF-1 albino mouse assessed as protection against 6 Hz psychomotor seizure at 100 mg/kg, ip measured after 4 hrs
Type: functional
Conditions: route intraperitoneal
In short: as §6

SMILES	Activity [%]
Cl.Cl.O=C1CC(c2ccccc2F)C(=O)N1CN1CCN(CCO)CC1 (racemic)	0

Tested on: Mus musculus
Test: Anticonvulsant activity in ip dosed 6 Hz psychomotor-induced seizure in CF-1 albino mouse assessed as time of peak effect
Type: functional
Conditions: not given

SMILES	Time [h]
CC[C@@H](C(N)=O)N1CCCC1=O	1
